ChEMBL document CHEMBL1124278, “Heterocyclic quinones with potential antitumor activity. 2. Synthesis and antitumor activity of some benzimidazole-4,7-dione derivatives” (1988)

Key:
[1] = test system: P338; test: Antitumor activity against P338 leukemia cells measured as T/C(average survival time of treated mice/control mice*100)at 0.4 mg/kg, ip optimal dose on days 1-5 in mice; assay type: functional; settings: Mus musculus, route intraperitoneal
How it was run: (§1)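 Five CD2F1 mice per group received 10⁶ P388 lymphocytic leukemia cells ip on day 0. Drug was given ip daily on days 1–5, following NCI protocols. %T/C is mean survival time of treated over control mice × 100, taken at the optimal dose; the toxic dose level was also recorded.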

[2] = test system: P338; test: Antitumor activity against P338 leukemia cells measured as T/C(average survival time of treated mice/control mice*100)at 0.4 mg/kg, ip optimal dose on day 1 in mice; assay type: functional; settings: Mus musculus, 24 h, route intraperitoneal
How it was run: (§2)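 Groups of five CD2F1 mice were inoculated ip with 10⁶ P388 lymphocytic leukemia cells on day 0. Drug was given as a single ip injection on day 1, following NCI protocols. %T/C = (average survival time of treated mice / control mice) × 100, taken at the optimal dose; the toxic dose level was also recorded.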

[3] = test system: P338; test: Antitumor activity against P338 leukemia cells measured as toxic level at 0.4 mg/kg, ip optimal dose on day 1 in mice; assay type: functional, Mus musculus; settings: route intraperitoneal
How it was run: (§3)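 Groups of five mice were inoculated ip with 10⁶ P388 (P338) lymphocytic leukemia cells on day 0. The drug was given as a single ip injection on day 1, following NCI protocols. Optimal dose, maximum % T/C and toxic level are in mg/kg. % T/C = (average survival time of treated mice / control mice) × 100.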

[4] = test system: P338; test: Antitumor activity against P338 leukemia cells measured as toxic level at 0.4 mg/kg, ip optimal dose on days 1-5 in mice; assay type: functional, Mus musculus; settings: route intraperitoneal
How it was run: (§4)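 Groups of five mice were inoculated ip with 10⁶ P388 (P338) lymphocytic leukemia cells on day 0. Drug was injected ip daily on days 1–5, following NCI protocols. Optimal dose, maximum % T/C and toxic level are in mg/kg. % T/C = (average survival time of treated mice / control mice) × 100.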

[5] = test system: P338; test: Antitumor activity against P338 leukemia cells measured as toxic level at 6.25 mg/kg, ip optimal dose on days 1-5 in mice; assay type: functional, Mus musculus; settings: route intraperitoneal; how it was run: as §4
[6] = test system: P338; test: Antitumor activity against P338 leukemia cells measured as T/C(average survival time of treated mice/control mice*100)at 6.25 mg/kg, ip optimal dose on day 1 in mice; assay type: functional; settings: Mus musculus, 24 h, route intraperitoneal; how it was run: as §2
[7] = test system: P338; test: Antitumor activity against P338 leukemia cells measured as T/C(average survival time of treated mice/control mice*100)at 6.25 mg/kg, ip optimal dose on days 1-5 in mice; assay type: functional; settings: Mus musculus, route intraperitoneal; how it was run: as §1
[8] = test system: P338; test: Antitumor activity against P338 leukemia cells measured as toxic level at 6.25 mg/kg, ip optimal dose on day 1 in mice; assay type: functional, Mus musculus; settings: route intraperitoneal; how it was run: as §3
[9] = test system: P338; test: Antitumor activity against P338 leukemia cells measured as T/C(average survival time of treated mice/control mice*100)at 3.12 mg/kg, ip optimal dose on days 1-5 in mice; assay type: functional; settings: Mus musculus, route intraperitoneal; how it was run: as §1
[10] = test system: P338; test: Antitumor activity against P338 leukemia cells measured as toxic level at 3.12 mg/kg, ip optimal dose on days 1-5 in mice; assay type: functional, Mus musculus; settings: route intraperitoneal; how it was run: as §4
[11] = test system: P338; test: Antitumor activity against P338 leukemia cells measured as toxic level at 1.56 mg/kg, ip optimal dose on days 1-5 in mice; assay type: functional, Mus musculus; settings: route intraperitoneal; how it was run: as §4
[12] = test system: P338; test: Antitumor activity against P338 leukemia cells measured as T/C(average survival time of treated mice/control mice*100)at 1.56 mg/kg, ip optimal dose on days 1-5 in mice; assay type: functional; settings: Mus musculus, route intraperitoneal; how it was run: as §1
[13] = test system: P338; test: Antitumor activity against P338 leukemia cells measured as toxic level at 25 mg/kg, ip optimal dose on day 1 in mice; assay type: functional, Mus musculus; settings: route intraperitoneal; how it was run: as §3
[14] = test system: P338; test: Antitumor activity against P338 leukemia cells measured as T/C(average survival time of treated mice/control mice*100)at 25 mg/kg, ip optimal dose on day 1 in mice; assay type: functional; settings: Mus musculus, 24 h, route intraperitoneal; how it was run: as §2
[15] = test system: P338; test: Antitumor activity against P338 leukemia cells measured as T/C(average survival time of treated mice/control mice*100)at 25 mg/kg, ip optimal dose on days 1-5 in mice; assay type: functional; settings: Mus musculus, route intraperitoneal; how it was run: as §1
[16] = test system: P338; test: Antitumor activity against P338 leukemia cells measured as toxic level at 25 mg/kg, ip optimal dose on days 1-5 in mice; assay type: functional, Mus musculus; settings: route intraperitoneal; how it was run: as §4
[17] = test system: P338; test: Antitumor activity against P338 leukemia cells measured as toxic level at 12.5 mg/kg, ip optimal dose on days 1-5 in mice; assay type: functional, Mus musculus; settings: route intraperitoneal; how it was run: as §4
[18] = test system: P338; test: Antitumor activity against P338 leukemia cells measured as T/C(average survival time of treated mice/control mice*100)at 12.5 mg/kg, ip optimal dose on days 1-5 in mice; assay type: functional; settings: Mus musculus, route intraperitoneal; how it was run: as §1
[19] = test system: P338; test: Antitumor activity against P338 leukemia cells measured as T/C at 3.12 mg/kg, ip optimal dose on day 1 in mice; assay type: functional; settings: Mus musculus, 24 h, route intraperitoneal; how it was run: as §2
[20] = test system: P338; test: Antitumor activity against P338 leukemia cells measured as toxic level at 3.12 mg/kg, ip optimal dose on day 1 in mice; assay type: functional, Mus musculus; settings: route intraperitoneal; how it was run: as §3

Q: How did the survival at 0.4 mg/kg [1] turn out when `Cn1cnc2c1C(=O)C=CC2=O` was run?
A: Its survival at 0.4 mg/kg is 95%.

Q: And the survival at 0.4 mg/kg [2]?
A: The survival at 0.4 mg/kg was 76%.

Q: And the Toxic level [3]?
A: Its Toxic level is 3.12 mg/kg.

Q: And the Toxic level [4]?
A: Its Toxic level is 6.25 mg/kg.

Q: For `O=C1C=CC(=O)c2[nH]cnc21`, which Toxic level [5] is on record?
A: The Toxic level was 25 mg/kg.

Q: What about the survival at 6.25 mg/kg [6] of the same molecule?
A: The survival at 6.25 mg/kg was 105%.

Q: What about the survival at 6.25 mg/kg [7] of the same molecule?
A: The survival at 6.25 mg/kg was 110%.

Q: What about the Toxic level [8] of the same molecule?
A: The Toxic level was 12.5 mg/kg.

Q: What does the source list for `O=C1C(CCl)=CC(=O)c2[nH]cnc21`?
A: survival at 3.12 mg/kg [9]: 95%; Toxic level [10]: 12.5 mg/kg

Q: With `O=C1C(Br)=C(Br)C(=O)c2[nH]cnc21` as the molecule, how does the Toxic level [11] read?
A: The Toxic level was 12.5 mg/kg.

Q: What about the survival at 1.56 mg/kg [12] of the same molecule?
A: Its survival at 1.56 mg/kg is 130%.

Q: For `O=C(Nc1ccccc1)OCc1nc2c([nH]1)C(=O)C=CC2=O`, which Toxic level [5] is on record?
A: Its Toxic level is 25 mg/kg.

Q: And the survival at 6.25 mg/kg [7]?
A: Its survival at 6.25 mg/kg is 146%.

Q: With `CCn1cnc2c1C(=O)C(C)=C(C)C2=O` as the molecule, how does the Toxic level [13] read?
A: Its Toxic level is 100 mg/kg.

Q: What about the survival at 25 mg/kg [14] of the same molecule?
A: Its survival at 25 mg/kg is 100%.

Q: `CC1=C(C)C(=O)c2[nH]cnc2C1=O` was tested. Which survival at 25 mg/kg [15] did it give?
A: The survival at 25 mg/kg was 130%.

Q: What about the Toxic level [16] of the same molecule?
A: The Toxic level was 200 mg/kg.

Q: For `CC1=C(C)C(=O)c2[nH]c(C)nc2C1=O`, which Toxic level [17] is on record?
A: The Toxic level was 100 mg/kg.

Q: What about the survival at 12.5 mg/kg [18] of the same molecule?
A: The survival at 12.5 mg/kg was 110%.

Q: For `Cc1nc2c([nH]1)C(=O)C=CC2=O`, which survival at 3.12 mg/kg [9] is on record?
A: Its survival at 3.12 mg/kg is 100%.

Q: And the Toxic level [10]?
A: The Toxic level was 6.25 mg/kg.

Q: For `O=C1C=CC(=O)c2[nH]c(CO)nc21`, which Toxic level [5] is on record?
A: The Toxic level was 12.5 mg/kg.

Q: And the survival at 3.12 mg/kg [19]?
A: Its survival at 3.12 mg/kg is 105%.

Q: What about the Toxic level [20] of the same molecule?
A: Its Toxic level is 12.5 mg/kg.

Q: And the survival at 6.25 mg/kg [7]?
A: Its survival at 6.25 mg/kg is 110%.

Q: What does the source list for `NC1=C(Br)C(=O)c2[nH]cnc2C1=O`?
A: Toxic level [5]: 25 mg/kg; survival at 6.25 mg/kg [7]: 154%

Q: For `CC1=C(C)C(=O)c2c(ncn2C)C1=O`, which Toxic level [13] is on record?
A: The Toxic level was 100 mg/kg.

Q: And the survival at 25 mg/kg [14]?
A: The survival at 25 mg/kg was 95%.

Q: With `O=C1C=C(NCc2ccccc2)C(=O)c2[nH]cnc21` as the molecule, how does the Toxic level [13] read?
A: Its Toxic level is 100 mg/kg.

Q: What about the survival at 25 mg/kg [14] of the same molecule?
A: Its survival at 25 mg/kg is 90%.

Q: And the survival at 3.12 mg/kg [9]?
A: The survival at 3.12 mg/kg was 105%.

Q: What about the Toxic level [10] of the same molecule?
A: The Toxic level was 150 mg/kg.

Q: With `O=C1C(Cl)=CC(=O)c2[nH]cnc21` as the molecule, how does the survival at 6.25 mg/kg [6] read?
A: Its survival at 6.25 mg/kg is 117%.

Q: And the Toxic level [8]?
A: The Toxic level was 12.5 mg/kg.

Q: `CC1CN1C1=C(Br)C(=O)c2[nH]cnc2C1=O` (stereo not given) was tested. Which Toxic level [5] did it give?
A: The Toxic level was 12.5 mg/kg.

Q: What about the survival at 6.25 mg/kg [7] of the same molecule?
A: Its survival at 6.25 mg/kg is 136%.

Q: What does the source list for `O=C1C(Br)=C(N2CC2)C(=O)c2[nH]cnc21`?
A: Toxic level [5]: 12.5 mg/kg; survival at 6.25 mg/kg [7]: 156%
